Data published in ChEMBL document CHEMBL4316650, “Leucinostatin Y: A Peptaibiotic Produced by the Entomoparasitic Fungus Purpureocillium lilacinum 40-H-28” (J Nat Prod, 2019).
The source made the active and inactive calls. No cut-off for these calls is given here. *1 amine or outer side, *2 acyl side, *3 side chain or, on linkers, in order; H or OH if unused. Where a SMILES comes first, the peptide text is derived from it. [ ]: non-standard residue; d: D form. The star is where a group is joined. ξ: configuration not given here. X1 = CCC(=O)C[C@H](O)C[C@@H](C)C[C@H](N[*:1])C(=O)[*:2]; X3 = CCC(=O)CC(O)CC(C)C[C@H](N[*:1])C(=O)[*:2]; Hexenoyl(2E,4S-Me) = CC[C@H](C)/C=C/C(=O)*; Leu(3R-OH) = CC(C)[C@@H](O)[C@H](N)C(=O)O; NH((S)CH(Me)CH2NMe2) = C[C@@H](CN(C)C)N*; Pro(4S-Me) = C[C@@H]1CN[C@H](C(=O)O)C1; X2 = CCC(C)/C=C/C(=O)*; Aib = CC(C)(N)C(=O)O; βAla = NCCC(=O)O; ξA = CC(N)C(=O)O

Key:
[1] = Cytotoxicity against human PK8 cells assessed as reduction in cell viability measured after 24 hrs in presence of glucose by MTT assay; format: cell-based
Summary of the method: (§1)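 Cells grown at 37 °C, 5% CO2 in DMEM with 10% FBS. 2.5 × 10⁴ cells/well were seeded in DMEM for 24 h, then PBS-washed and switched to fresh DMEM (+glucose) or glucose-deprived medium. Compound exposure was 24 h. MTT at 0.5 mg/mL was added for 4 h at 37 °C, then 20% SDS for 12 h at 37 °C. Absorbance read at 570 nm.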

Homo sapiens [2] = species on record: Homo sapiens; experiment: Inhibition of mitochondrial ATPase in human PANC1 cells assessed as decrease in oxygen consumption rate in presence of glucose by seahorse XFe96 analyser based assay; format: cell-based
Summary of the method: (§2)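 Mito stress test on PANC-1 cells: 2 × 10⁴ cells were plated in DMEM overnight. Cells were moved to XF base medium with 1 mM pyruvate and 2 mM GlutaMax, containing 1 g/L glucose (or lacking it for glucose-free runs), then held 30 min at 37 °C without CO2. Injections in order: compound, 1 μM oligomycin, 1 μM FCCP, 0.5 μM rotenone plus 0.5 μM antimycin. OCR and ECAR were taken as mean rates per cycle of 2 min mixing and 3 min acquisition, over 20 or 21 cycles.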

PANC-1 [3] = experiment: Cytotoxicity against human PANC1 cells assessed as reduction in cell viability measured after 24 hrs in presence of glucose by MTT assay; format: cell-based; conditions: panc-1, 24 h; summary of the method: as §1
PSN1 [4] = experiment: Cytotoxicity against human PSN1 cells assessed as reduction in cell viability measured after 24 hrs under glucose-deprived condition by MTT assay; format: functional, cell-based; summary of the method: as §1
BXPC-3 [5] = experiment: Cytotoxicity against human BxPC3 cells assessed as reduction in cell viability measured after 24 hrs under glucose-deprived condition by MTT assay; format: functional, cell-based; summary of the method: as §1
PANC-1 [6] = experiment: Cytotoxicity against human PANC1 cells assessed as reduction in cell viability measured after 24 hrs under glucose-deprived condition by MTT assay; format: functional, cell-based; summary of the method: as §1
PSN1 [7] = experiment: Cytotoxicity against human PSN1 cells assessed as reduction in cell viability measured after 24 hrs in presence of glucose by MTT assay; format: cell-based; conditions: psn1, 24 h; summary of the method: as §1
Homo sapiens [8] = species on record: Homo sapiens; experiment: Cytotoxicity against human PK8 cells assessed as reduction in cell viability measured after 24 hrs under glucose-deprived condition by MTT assay; format: functional, cell-based; summary of the method: as §1
Homo sapiens [9] = species on record: Homo sapiens; experiment: Inhibition of mitochondrial ATPase in human PANC1 cells assessed as increase in extracellular acidification rate in presence of glucose by seahorse XFe96 analyser based assay; format: cell-based; summary of the method: as §2
BXPC-3 [10] = experiment: Cytotoxicity against human BxPC3 cells assessed as reduction in cell viability measured after 24 hrs in presence of glucose by MTT assay; format: cell-based; conditions: bxpc-3, 24 h; summary of the method: as §1
Homo sapiens [11] = species on record: Homo sapiens; experiment: Inhibition of mitochondrial ATPase in human PANC1 cells assessed as increase in extracellular acidification rate at 0.6 ug/ml in presence of glucose by seahorse XFe96 analyser based assay; format: cell-based; summary of the method: as §2
Homo sapiens [12] = species on record: Homo sapiens; experiment: Inhibition of mitochondrial ATPase in human PANC1 cells assessed as increase in extracellular acidification rate at 0.6 ug/ml in absence of glucose by seahorse XFe96 analyser based assay; format: cell-based; summary of the method: as §2
Homo sapiens [13] = species on record: Homo sapiens; experiment: Inhibition of mitochondrial ATPase in human PANC1 cells assessed as decrease in oxygen consumption rate at 0.6 ug/ml in presence of glucose by seahorse XFe96 analyser based assay; format: cell-based; summary of the method: as §2
Homo sapiens [14] = species on record: Homo sapiens; experiment: Inhibition of mitochondrial ATPase in human PANC1 cells assessed as decrease in oxygen consumption rate at 0.6 ug/ml in absence of glucose by seahorse XFe96 analyser based assay; format: cell-based; summary of the method: as §2

Structure (SMILES) | Activity [1] | inhibition (Homo sapiens [2]) | Activity (PANC-1 [3]) | Activity (PSN1 [4]) | Activity (BXPC-3 [5]) | Activity (PANC-1 [6]) | Activity (PSN1 [7]) | Activity (Homo sapiens [8]) | inhibition (Homo sapiens [9]) | Activity (BXPC-3 [10]) | inhibition (Homo sapiens [11]) | inhibition (Homo sapiens [12]) | inhibition (Homo sapiens [13]) | inhibition (Homo sapiens [14])
CCC(=O)CC(O)CC(C)C[C@H](NC(=O)[C@@H]1C[C@H](C)CN1C(=O)/C=C/C(C)CC)C(=O)N[C@H](C(=O)NC(C)(C)C(=O)N[C@@H](CC(C)C)C(=O)N[C@@H](CC(C)C)C(=O)NC(C)(C)C(=O)NC(C)(C)C(=O)NCCC(=O)NC(C)C(=O)O)[C@H](O)C(C)C (stereo partly drawn) (X2-[Pro(4S-Me)][X3][Leu(3R-OH)][Aib]LL[Aib][Aib][βAla][ξA]-OH) | Non-Toxic | inactive | Non-Toxic | inactive | inactive | inactive | Non-Toxic | inactive | inactive | Non-Toxic |  |  |  | 
CCC(=O)C[C@H](O)C[C@@H](C)C[C@H](NC(=O)[C@@H]1C[C@H](C)CN1C(=O)/C=C/[C@@H](C)CC)C(=O)N[C@H](C(=O)NC(C)(C)C(=O)N[C@@H](CC(C)C)C(=O)N[C@@H](CC(C)C)C(=O)NC(C)(C)C(=O)NC(C)(C)C(=O)NCCC(=O)N[C@@H](C)CN(C)C)[C@H](O)C(C)C ({Hexenoyl(2E,4S-Me)}-[Pro(4S-Me)][X1][Leu(3R-OH)][Aib]LL[Aib][Aib][βAla]-{NH((S)CH(Me)CH2NMe2)}) | Non-Toxic | Active |  | Active | Active | Active | Non-Toxic | Active | Active | Non-Toxic | Active | inactive | Active | Active
